In the RNAGym collection of RNA variant scans (doi:10.1126/science.aae0568) one finds yeast fitness data, which are given here for 167 variants.

Variants at the floor of the assay were thinned out.

The chains are these.
B1: tRNA (parent)
chain: GUUCCGUUGGCGUAAUGGUAACGCGUCUCCCUCCUAAGGAGAAGACUGCGGGUUCGAGUCCCGUACGGAACG

The variants in this data set derive from B1. Nature of the data set: yeast fitness relative to wild type (ratio to wild type); higher = fitter; tRNA-Arg(CCU), competitive growth, 37 C, YPD. A digest of the protocol: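 The tRNA-Arg(CCU) gene variants were made by chemical synthesis with a 3% per-site mutation rate at 69 sites and inserted at the native genomic locus of Saccharomyces cerevisiae. After pooling, the strains were competed in YPD at 37°C for 24 hours in six parallel replicates. Gene amplicons from the start population and each end population were read by 100-nucleotide paired-end sequencing, and Darwinian fitness relative to wild type was taken from genotype frequency changes. Genotypes needed ≥ 100 starting reads, and estimates < 0.5 were set to 0.5.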
For the variant C34G A57G C61U, the yeast fitness is at most 0.5.
On to C33U U59A, for which the yeast fitness was determined as 0.67.
The value for C34A G44C A57U C62U was at most 0.5.
For the variant C34G A37C G38A C66U, the yeast fitness was at most 0.5.
On to C33U U47C A57G, for which the yeast fitness is at most 0.5.
Regarding C34A A37G C61A, the yeast fitness was at most 0.5.
The result for C33U C34U G50A reads 0.608.
Regarding C34A C49A G63U G67A, the yeast fitness is at most 0.5.
The value for C34G G50C A69U was at most 0.5.
The result for C33U C55U C60U reads at most 0.5.
For the variant C34A A37U U54C, the yeast fitness amounted to 0.542.
As to C34G C55U G58A, the yeast fitness was at most 0.5.
Consider C34U A40G A43G C62A A69C, for which the yeast fitness was at most 0.5.
In the case of C34G C62U, the yeast fitness turned out to be 0.639.
In the case of C34G C62A, the yeast fitness came out at 0.64.
The value for C33U U53C was 0.574.
The value for C33U G63A was 0.614; that for C33U G63C was 0.545.
Consider C34A A42U A69U, for which the yeast fitness is at most 0.5.
For C34A G39A, the yeast fitness was 0.734.
With C34G U35A G63C, the yeast fitness is at most 0.5.
Take C34G G48C C66U: the yeast fitness came out at 0.562.
The result for C34G A57G A65G C66U reads 0.58; that for C34U A40G, 0.729.
Take C34U A40U: the yeast fitness was 0.632.
The value for C34G A37G A65G was 0.966; that for C34G C60U was 0.536.
The value for C34U A37U A45U A57G C61U A70G was at most 0.5; that for C34G A43U C49A was 0.737.
The value for C34G G48A A70U was 0.584.
As to C34G A42G C49A, the yeast fitness was at most 0.5.
With C33U C49G A65C, the yeast fitness was 0.504.
The value for C33U G51C was at most 0.5.
As to C33U C34A A36G A42U C49U, the yeast fitness amounted to 0.571.
For C34G A40G C46G C49A C66A A69U, the yeast fitness is at most 0.5.
Turning to C33U A43G U53C, the yeast fitness was at most 0.5.
As for C34U A45C G52A A65G, the yeast fitness was 0.688.
The result for C34G C61U C66U reads 0.538; that for C34A G67A, 0.652.
Take C34G G44U C49G C61U A69G: the yeast fitness was at most 0.5.
C34G A69U: the yeast fitness turned out to be 0.631.
On to C34G A69C, for which the yeast fitness is 0.589.
The value for C34G C46A C62U A69C was at most 0.5; that for C34G G38C A69U was 0.5; that for C34G A37C G58C was at most 0.5.
The result for C33U G44A A65G reads 0.606.
The value for C34G A36G G52A C66U was at most 0.5; that for C34A A37C G63C was at most 0.5.
Take C34G A45U G68C: the yeast fitness came to 0.578.
C34A A40C A42U A65U G67A: the yeast fitness was at most 0.5.
The result for C33U C49U A69U reads 0.564.
Consider C34A A37U G52A, for which the yeast fitness is at most 0.5.
Consider C34G G41C C60A, for which the yeast fitness was determined as 0.607.
The value for C33U U64G A70C was 0.555.
In the case of C33U G58C C62A C66G, the yeast fitness is at most 0.5.
For the variant C33U A57U U59C, the yeast fitness worked out at 0.601.
As for C34G A65U A70G, the yeast fitness was at most 0.5.
The result for C34G A43C G50C reads at most 0.5.
Take C34G A42U C61U: the yeast fitness is at most 0.5.
As for C34G C49G C61U A69G, the yeast fitness came out at 0.567.
As for C34G G68A, the yeast fitness was 0.586.
The result for C34G G68C reads 0.603.
Turning to C33U A45C, the yeast fitness was found to be 0.703.
As for C34G A40G G41U C46G A57U C61U, the yeast fitness is at most 0.5.
The value for C34G was 0.65.
As to C34A, the yeast fitness worked out at 0.71.
The result for C34U reads 0.707.
For C34G C55A, the yeast fitness is at most 0.5.
As for C34A A69U, the yeast fitness is 0.858.
The result for C34A A69C reads 0.752; that for C33U G56U A65G, at most 0.5.
Regarding C34G C61A, the yeast fitness is 0.613.
As to C34G U54C, the yeast fitness was found to be 0.569.
The value for C34U A57G C60A was at most 0.5.
The result for C33U A45C U64G reads at most 0.5; that for C34A A36U C55G C66A, at most 0.5.
As to C33U G48A U64G, the yeast fitness was 0.618.
The result for C34G A37U C49G A57G A65G C66U reads at most 0.5.
With C34A C49U, the yeast fitness amounted to 0.826.
For C34G G38C A40U G48C C49G, the yeast fitness was at most 0.5.
The value for C34A U53A G67A was at most 0.5; that for C34A A45C G68A was 0.614.
The value for C33U A42G U59G was 0.504; that for C33U A42G U59A was at most 0.5.
The result for C34U A36G C49U C55G A57U G67A reads at most 0.5; that for C34A G41A, 0.782; that for C34G A42G C66U, 1.03.
With C34G C49A U59G, the yeast fitness stood at 0.547.
On to C34A G44C G68A, for which the yeast fitness was at most 0.5.
The value for C34G G51C U53C was 0.616; that for C34U A42C A69C was at most 0.5.
As for C34G A40U A43C C49G G50A C60U, the yeast fitness is at most 0.5.
Take C34A A36C C46A: the yeast fitness was at most 0.5.
The result for C34A A37U reads 0.741; that for C34G U59A, 0.538.
The value for C34G U59G was 0.534; that for C34G C55A C66U was at most 0.5.
The value for C34U A36G A40U was at most 0.5.
With C34G C66U, the yeast fitness was 0.634.
With C34A U35A C49A C55U, the yeast fitness is at most 0.5.
The value for C34A G56C G58A G63C A65U was at most 0.5; that for C34G A65U C66A was at most 0.5; that for C33U U59A A70G was at most 0.5.
The value for C34A G44A A57U was at most 0.5; that for C33U G41C was 0.708; that for C33U G41A was 0.721.
The value for C34G G52C C60G was at most 0.5; that for C34A C46U U47A was at most 0.5; that for C34U A57C was 0.553.
Regarding C34G A40U, the yeast fitness was determined as 0.596.
For the variant C34G A40C, the yeast fitness was found to be 0.636.
With C34G A45C G51A A65U, the yeast fitness was determined as 0.617.
Consider C34U A37G A45U C49A, for which the yeast fitness is at most 0.5.
In the case of C34A C61G, the yeast fitness is at most 0.5.
For C34A U47C G51A A69U, the yeast fitness is at most 0.5.
Take C34A A57U: the yeast fitness amounted to 0.529.
The result for C34U A36G reads 0.696; that for C34U A36C, 0.554.
The result for C34A A45U reads 0.698; that for C34A G41A C46A, at most 0.5.
The value for C34G A43U C49A A69U was 0.584.
Regarding C34G A42G G44C C66A, the yeast fitness is at most 0.5.
Consider C33U A43G A70U, for which the yeast fitness was 0.637.
The result for C34A G38C A43U reads 0.588.
Turning to C34G G39A A70C, the yeast fitness is at most 0.5.
The value for C34A C62G was 0.675.
The result for C33U A70G reads 0.6; that for C33U C34G C66U, 0.542.
For the variant C34A U54C, the yeast fitness was 0.566.
For C33U U47C, the yeast fitness was determined as 0.713.
The value for C33U A69U was 0.788; that for C33U G38A G41U C46U was at most 0.5.
As to C34A A42U G68C, the yeast fitness is at most 0.5.
The result for C34G C46U A57U C60G A65C reads at most 0.5.
The value for C34G G50C G56C was at most 0.5; that for C34G A45G C60U A69U was at most 0.5; that for C34G A37C C60A was at most 0.5.
The result for C33U G68A reads 0.679.
Take C34G G50C: the yeast fitness is at most 0.5.
On to C33U G38A, for which the yeast fitness is 0.866.
Turning to C34A A42U, the yeast fitness was found to be 0.618.
The value for C34A A42C was 0.818; that for C34G A37C G44C was at most 0.5.
The value for C34G A70U was 0.597; that for C34G A70C was 0.585; that for C34G A70G was 0.586.
Turning to C34G G39A C49G C61U, the yeast fitness was at most 0.5.
The result for C34G G38A A57G reads 0.539; that for C34G C49G A65G, at most 0.5; that for C33U C34A A36G A42U, 0.73.
The result for C33U A57U reads 0.546.
C33U A57C: the yeast fitness was at most 0.5.
The result for C33U C49U G51C C55U reads at most 0.5.
The result for C34G A45C A57C reads 0.514.
For C33U G39A G63A, the yeast fitness was at most 0.5.
The value for C33U G41C A45C was 0.621.
The value for C33U A43G U47C was 0.563; that for C33U A43C G48A G63C was at most 0.5; that for C34A A42C A45U A65U was at most 0.5.
As for C34U A37U A45U A57G C61U, the yeast fitness is at most 0.5.
The result for C33U C49U G51C reads 0.512.
Consider C34A C49U G50C G58A, for which the yeast fitness amounted to 0.869.
C34G G52A A69C: the yeast fitness was 0.645.
The value for C34G G48C U59C was 0.712.
The value for C33U U35C C61U was 0.555.
The result for C33U U53A G58C reads at most 0.5; that for C34A G38C A43U G68A, at most 0.5.
